# Hits are enriched below; roughly 6.4% of the tested compounds scored in any of these assays.
# NR3A LBD binder: binders of NR3A ligand-binding domain, primary screen, biophysical, differential scanning fluorimetry, uHTS. Glutamate receptor ionotropic, NMDA 3A (GRIN3A) ligand-binding domain. NR3A LBD differential scanning fluorimetry, Tm shift; 0% = protein alone, 100% = glycine-bound protein. Tm shift relative to glycine control, % at 25 µM. 340,000 tested, 2.5% active. AID 1259313, 2017;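 active means melting temperature shift of at least 10% of the positive control shift, at one fixed dose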
# WT yeast gro inh: growth inhibition of WT strain, primary screen, mitochondrial fusion inhibitor project, WT and mutant strains, chemical genetic; mitochondrial fusion phenotypic screen; AID 1362, 2008; 190,000 tested, 2.1% active; inhibition, % at 10 µM; in the data active means inhibition above about 58%; tested in S. cerevisiae
# EBV gp42 block: Epstein-Barr virus gp42 inhibitors, primary screen, biochemical, uHTS, fluorescence polarization; Glycoprotein 42 (Epstein-Barr virus (strain AG876)), Q1HVG2; Fluorescence polarization binding assay, mP read-out; inhibition, % (tested at 21.74 µM); 220,000 tested, 0.42% active; AID 1085, 2008; in the data active means inhibition above about 50%
# Target sequence (Q1HVG2 whole entry, looked up): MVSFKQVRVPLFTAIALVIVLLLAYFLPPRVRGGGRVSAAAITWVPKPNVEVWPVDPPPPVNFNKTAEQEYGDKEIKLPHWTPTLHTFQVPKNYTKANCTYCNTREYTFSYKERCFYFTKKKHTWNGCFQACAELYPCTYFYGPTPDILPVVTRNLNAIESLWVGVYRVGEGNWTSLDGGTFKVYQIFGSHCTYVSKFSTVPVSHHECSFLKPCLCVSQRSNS
# MPTP inh: mitochondrial permeability transition pore inhibitors, primary screen, biochemical, isolated mouse mitochondria, absorbance; Ca2+ swelling absorbance, 30 min; inhibition, % at 10 µM; 360,000 tested, 1.4% active; AID 602449, 2012;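 active means inhibition of 50% or more, scaled per plate between neutral and stimulator controls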;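 further: 0% = DMSO wells given calcium and 100% = 1 mM EGTA wells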
# CHOP inhibitor: inhibitors of CHOP promoter induction, primary screen, cell-based, unfolded protein response, luciferase reporter; 220,000 tested, 3.8% active; CHO-K1 CHOP-promoter luciferase, tunicamycin-induced, 15-18 h; AID 2732, 2010; inhibition, % at 10 µM;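 active means compounds that reduced the stress-induced luciferase reporter signal by more than about 70% of percent inhibition, limit read from the data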;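 further: 0% = tunicamycin plus vehicle and 100% = wells without tunicamycin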
# Tb MetRS inh: T. brucei MetRS inhibitors, primary screen, biochemical, luminescence. methionyl-tRNA synthetase (Trypanosoma brucei brucei). purified T. brucei MetRS, ATP depletion, Kinase-Glo luminescence. inhibition, % at 11.9 µM. 360,000 tested, 0.4% active. AID 624268, 2012;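 active means inhibition above a per-plate cutoff of the control wells' mean inhibition plus 3 SD, cut at about 5.5% in these data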;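 further: 0% = DMSO wells median and 100% = median of wells with control inhibitor compound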
#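 technique = Kinase-Glo luminescence, ATP depletion format | system = purified MetRS (methionyl-tRNA synthetase) enzyme from Trypanosoma brucei | timing = 15 min preincubation, 2 h reaction, all 25 °C | evaluation = percent inhibition versus plate control medians | dosing = single dose, 11.9 µM final nominal, 0.9% final DMSO | also added = substrates ATP, L-methionine and bulk Escherichia coli tRNA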
# Numbers without * were called inactive; nt = not tested or not shown.
SMILES,NR3A LBD binder,WT yeast gro inh,EBV gp42 block,MPTP inh,CHOP inhibitor,Tb MetRS inh
CCOc1cccc(-c2nnc3sc(-c4ccco4)nn23)c1,0,-11,-15,1,-2,0
Cc1cnc(C(=O)OCC(=O)Nc2ccc(Br)c(C)c2)cn1,12*,nt,nt,0,nt,0
CC(=O)Nc1cccc(NC(=O)c2ccc(COc3ccccc3)cc2)c1,-3,nt,nt,1,nt,0
C[n+]1c(-c2ccccc2)cc2c(=Cc3ccc([N+](=O)[O-])cc3)c3ccccc3n21,14*,nt,nt,-3,nt,0
O=C(c1ccc(C#Cc2ccccc2)o1)N1CCN(c2ccccn2)CC1,-7,69*,4,1,64,-2
CC(C)Oc1ccc(C(=O)NCCNC(=O)c2ccco2)cc1,1,nt,nt,1,nt,0
CCN(CC)C(=O)C1CC(=O)N(c2ccc(F)c(Cl)c2)C1 (stereo not drawn),0,59*,nt,-2,nt,0
COc1ccc(C2NCCc3c2[nH]c2ccccc32)cc1COc1ccc(F)cc1 (stereo not drawn),-4,87,-7,1,75*,-1
CCOC(=O)Cn1nc(C)c(NC(=O)c2cccc([N+](=O)[O-])c2)c1C,-1,-8,-10,2,-13,0
Cc1c(Cl)cccc1NC(=S)NCCC(C)C,-1,48,-2,-3,69,0
CC1CCc2cc(F)cc3c(O)c(C(=O)NCC4CCCO4)c(=O)n1c23 (stereo not drawn),6,10,-12,-9,77*,0
CSc1ccccc1NC(=S)N/N=C/c1cccn1Cc1ccc(F)cc1,2,65*,-10,10,33,-1
Cc1ccc(C)c(N2CCN(S(=O)(=O)c3ccc4[nH]c(=O)ccc4c3)CC2)c1,-4,nt,nt,0,nt,-1
C(=N\Nc1nc(Nc2ccccc2)nc(N2CCOCC2)n1)/c1c[nH]c2ccccc12,18*,-25,-1,nt,43,nt
COc1ccc(/C=C(\NC(=O)c2ccc(Cl)cc2)C(=O)NCc2cccnc2)cc1OC,nt,nt,nt,0,nt,0
O=[N+]([O-])c1cc(/C=N/O)ccc1Oc1ccccc1Cl,-2,35,3,3,-2,0
O=C(CC(SCCO)c1ccc([N+](=O)[O-])cc1)c1ccco1 (stereo not drawn),40*,nt,nt,-1,nt,-1
Cc1ccc(S(=O)(=O)N(C)CC(=O)Nc2nc3ccccc3s2)cc1,-11,3,-17,1,44,-1
O=C1NC[C@@H](Cc2ccc(O)cc2)N(CC2CCCCC2)C1=O,1,nt,-10,-1,-8,0
O=C(Nc1ccc(S(=O)(=O)N2CCCCC2)cc1)c1ccc(CN2CCOCC2)cc1,0,-9,-16,-1,40,0
CCC(C(=O)OC)n1cnc2c(nnn2-c2ccc(F)cc2)c1=O (stereo not drawn),-1,nt,nt,0,nt,-1
O=C(Nc1ccccc1)Nc1nnc(Cc2ccc(F)cc2)s1,-4,nt,nt,7,nt,3
COC(=O)Nc1nnc(Cc2ccc(OC)cc2)s1,-2,4,-13,0,6,0
c1ccc(-c2cc(N3CCCCC3)nc(-c3ccccc3)n2)cc1,-5,-3,-16,22,31,0
Cc1ccc(Sc2cnc3ccccc3n2)cc1,0,27,-9,0,86*,0
SMILES,NR3A LBD binder,WT yeast gro inh,EBV gp42 block,MPTP inh,CHOP inhibitor,Tb MetRS inh
CCn1ccnc1CN(C)Cc1cn(-c2cc(C)ccc2C)nc1-c1ccccc1,-1,61*,-3,0,14,-1
CC(C)=C1C2CCC1C1C(=O)N(NC(=O)COc3ccc(C(C)(C)C)cc3)C(=O)C21 (stereo not drawn),-2,57,-14,1,92*,0
O=c1c2c(c(-c3ccccc3)nn1Cc1ccccc1)CCCC2,-4,nt,nt,-1,nt,-1
Cc1cc(C)n(CCOC(=O)c2sc3ccccc3c2Cl)n1,7,22,-16,-4,74*,-1
CCOC(=O)C1(S(=O)(=O)c2ccc(Cl)cc2)CCN(Cc2ccc(Cl)cc2)CC1,2,72*,-6,7,-8,-1
CCn1c(SCC(=O)Nc2ccc(NC(C)=O)cc2)nc2c([nH]c3ccccc32)c1=O,12*,nt,nt,1,nt,0
COc1cc(/C=C2\SC(=Nc3ccccc3)NC2=O)cc(Cl)c1O,12*,nt,nt,2,nt,0
Cc1ccc2nc(N3CC(=O)Nc4ccccc43)nc(-c3ccccc3)c2c1,-18,11,-36,1,89*,-1
On1c(-c2ccccc2)nc2ccccc21,0,nt,-2,1,-9,0
O=C(O)c1cc(-c2ccc(/C=N/Nc3ccc(Cl)cc3)o2)ccc1Cl,-7,62*,3,2,16,-1
COc1ccc(Nc2nc(-c3ccccc3)nc3ccccc23)c(OC)c1,-2,33,0,1,10,-1
O=C(OC(c1ccc(NS(=O)(=O)c2ccccc2)cc1)(C(F)(F)F)C(F)(F)F)c1ccccc1,-1,87*,5,19,92*,0
COc1cccc(/C=C/C(=O)c2ccc(NS(=O)(=O)c3ccc(C)cc3)cc2)c1,18*,10,-1,9,15,-1
O=C(c1cc(-c2ccc(O)cc2)on1)N1CCN(c2ccccc2)CC1,12*,nt,nt,-1,nt,0
Brc1ccc2nc3c(n2c1)CCCC3,1,18,-14,0,-9,0
COc1ccccc1NC(=O)CCN1CCCCCC1,nt,8,-13,-1,27,-1
CSCC(=O)N1CCC(Oc2cccc(C(=O)NCc3ccccn3)c2)CC1,2,nt,nt,-2,nt,0
Cc1ccc2c(c1)C(=O)CCN2,-1,3,3,-2,27,-1
COc1cccc(-c2cnc(C(O)c3ccc(Cl)c(F)c3)[nH]2)c1 (stereo not drawn),nt,nt,nt,3,nt,0
C=CCc1cccc2cc(C(=O)Nc3ccc(S(=O)(=O)Nc4nnc(CC)s4)cc3)c(=O)oc12,-9,-11,73*,-9,72*,-2

# Compound activity from PubChem BioAssay.
